Measurements taken from ChEMBL document CHEMBL4177755, “Combating Drug-Resistant Fungi with Novel Imperfectly Amphipathic Palindromic Peptides” (J Med Chem, 2018).
Converted amounts (≈) assume the structure as drawn. The source made the active and inactive calls. The calls are words filed in the database; no cut-off is given here. Bridge positions count the residues as written; N and C are the ends. Square brackets hold non-standard residues; d marks the D form. Peptide text beside a SMILES is read from it. * marks the point of attachment. X1 = CC[C@H](C)CCCCC(=O)*; Dab = NCC[C@H](N)C(=O)O

Tests used:
[1] = system: Escherichia coli; assay: Antibacterial activity against Escherichia coli ATCC 25922 after 24 hrs; assay type: functional; conditions: ATCC 25922, 24 h
Summary of the method: (§1)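 Broth microdilution. Mid-log bacteria in MHB at a final (0.5−1) × 10^5 CFU/mL were mixed with equal volumes of peptide serially diluted in 0.2% BSA. Plates were incubated 24 h at 37 °C and read at A492. MIC is the lowest concentration inhibiting 95% of growth. Each test was repeated at least 3 times.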

[2] = system: Escherichia coli; assay: Antibacterial activity against Escherichia coli 1005 after 24 hrs; assay type: functional; conditions: Escherichia coli, 1005, 24 h; summary of the method: as §1
[3] = system: Salmonella typhimurium; assay: Antibacterial activity against Salmonella typhimurium ATCC 14028 after 24 hrs; assay type: functional, Salmonella enterica subsp. enterica serovar Typhimurium; conditions: Salmonella enterica, ATCC 14028, 24 h; summary of the method: as §1
[4] = Antibacterial activity against Salmonella pullorum ATCC 7913 after 24 hrs; assay type: functional, Salmonella enterica subsp. enterica serovar Pullorum; conditions: Salmonella enterica, ATCC 7913, 24 h; summary of the method: as §1
[5] = system: Staphylococcus aureus; assay: Antibacterial activity against Staphylococcus aureus ATCC 29213 after 24 hrs; assay type: functional; conditions: ATCC 29213, 24 h
Summary of the method: (§2)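 Modified NCCLS broth microdilution. Mid-log bacteria at (0.5−1) × 10^5 CFU/mL in MHB were mixed 1:1 with peptide serially diluted in 0.2% BSA and incubated 24 h at 37 °C. Absorbance was read at 492 nm; MIC is the lowest concentration inhibiting 95% of growth. At least 3 repeats.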

[6] = system: Staphylococcus aureus; assay: Antibacterial activity against methicillin-resistant Staphylococcus aureus ATCC 4330 after 24 hrs; assay type: functional; conditions: ATCC 4330, 24 h; summary of the method: as §2
[7] = system: Staphylococcus epidermidis; assay: Antibacterial activity against Staphylococcus epidermidis ATCC 12228 after 24 hrs; assay type: functional; conditions: ATCC 12228, 24 h; summary of the method: as §1
[8] = system: Staphylococcus aureus; assay: Antibacterial activity against Staphylococcus aureus ATCC 25923 after 24 hrs; assay type: functional; conditions: ATCC 25923, 24 h; summary of the method: as §2
[9] = system: Escherichia coli; assay: Bactericidal activity against Escherichia coli ATCC 25922; assay type: functional; conditions: read-out: MBC99.9
Summary of the method: (§3)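 Wells from the 24 h, 37 °C MHB microdilution plates (bacteria at a final (0.5−1) × 10^5 CFU/mL; peptide diluted in 0.2% BSA) were plated on agar and incubated overnight. MBC is the lowest concentration killing >99.9% of cells. Each test was reproduced at least 3 times.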

[10] = system: Escherichia coli; assay: Bactericidal activity against Escherichia coli 1005; assay type: functional; conditions: read-out: MBC99.9; summary of the method: as §3
[11] = system: Salmonella typhimurium; assay: Bactericidal activity against Salmonella typhimurium ATCC 14028; assay type: functional, Salmonella enterica subsp. enterica serovar Typhimurium; conditions: Salmonella enterica, read-out: MBC99.9; summary of the method: as §3
[12] = Bactericidal activity against Salmonella pullorum ATCC 7913; assay type: functional, Salmonella enterica subsp. enterica serovar Pullorum; conditions: Salmonella enterica, read-out: MBC99.9; summary of the method: as §3
[13] = system: Staphylococcus aureus; assay: Bactericidal activity against Staphylococcus aureus ATCC 29213; assay type: functional; conditions: read-out: MBC99.9; summary of the method: as §3
[14] = system: Staphylococcus aureus; assay: Bactericidal activity against methicillin-resistant Staphylococcus aureus ATCC 4330; assay type: functional; conditions: read-out: MBC99.9
Summary of the method: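 Bacteria at (0.5−1) × 10^5 CFU/mL in MHB were exposed to serially diluted peptide (0.2% BSA) for 24 h at 37 °C, then 50 μL aliquots were plated on agar overnight. MBC is the lowest concentration killing >99.9% of cells. At least 3 repeats.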

[15] = system: Staphylococcus epidermidis; assay: Bactericidal activity against Staphylococcus epidermidis ATCC 12228; assay type: functional; conditions: read-out: MBC99.9; summary of the method: as §3
[16] = system: Staphylococcus aureus; assay: Bactericidal activity against Staphylococcus aureus ATCC 25923; assay type: functional; conditions: read-out: MBC99.9; summary of the method: as §3
[17] = system: Escherichia coli; assay: Antibacterial activity against Escherichia coli ATCC 25922 after 18 hrs in presence of NaCl by broth dilution method; assay type: functional; conditions: ATCC 25922, 18 h
[18] = system: Escherichia coli; assay: Antibacterial activity against Escherichia coli ATCC 25922 after 18 hrs in presence of KCl by broth dilution method; assay type: functional; conditions: ATCC 25922, 18 h
[19] = system: Escherichia coli; assay: Antibacterial activity against Escherichia coli ATCC 25922 after 18 hrs in presence of NH4Cl by broth dilution method; assay type: functional; conditions: ATCC 25922, 18 h
[20] = system: Escherichia coli; assay: Antibacterial activity against Escherichia coli ATCC 25922 after 18 hrs in presence of MgCl2 by broth dilution method; assay type: functional; conditions: ATCC 25922, 18 h
[21] = system: Escherichia coli; assay: Antibacterial activity against Escherichia coli ATCC 25922 after 18 hrs in presence of CaCl2 by broth dilution method; assay type: functional; conditions: ATCC 25922, 18 h
[22] = system: Escherichia coli; assay: Antibacterial activity against Escherichia coli ATCC 25922 after 18 hrs in presence of ZnCl2 by broth dilution method; assay type: functional; conditions: ATCC 25922, 18 h
[23] = system: Escherichia coli; assay: Antibacterial activity against Escherichia coli ATCC 25922 after 18 hrs in presence of FeCl3 by broth dilution method; assay type: functional; conditions: ATCC 25922, 18 h
[24] = system: Escherichia coli; assay: Antibacterial activity against Escherichia coli ATCC 25922 after 18 hrs in presence of 12.5% human heat-inactivated serum by broth dilution method; assay type: functional; conditions: ATCC 25922, 18 h
[25] = system: Escherichia coli; assay: Antibacterial activity against Escherichia coli ATCC 25922 after 18 hrs in presence of 25% human heat-inactivated serum by broth dilution method; assay type: functional; conditions: ATCC 25922, 18 h
[26] = system: Escherichia coli; assay: Antibacterial activity against Escherichia coli ATCC 25922 after 18 hrs in presence of 50% human heat-inactivated serum by broth dilution method; assay type: functional; conditions: ATCC 25922, 18 h
[27] = system: Lipid bilayer; assay: Binding affinity to phosphatidylcholine/cholesterol large unilamellar vesicle assessed as induction of calcein leakage at 2 to 32 uM after 15 mins by spectrofluorophotometric method; conditions: 0.25 h
Summary of the method: (§4)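 Large unilamellar vesicles were made from PG/CL/PE (2:1:7), PC/PE/PI/ergosterol (5:4:1:2) or PC/cholesterol (10:1), loaded with 70 mM calcein in Tris/NaCl/EDTA buffer at pH 7.4, frozen and thawed 20 times, and extruded through 100 nm filters. Free dye was removed by gel filtration, and peptide-induced calcein release was measured.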

[28] = system: Lipid bilayer; assay: Binding affinity to phosphatidylglycerol/cardiolipin/phosphatidylethanolamine large unilamellar vesicle assessed as induction of calcein leakage at 2 to 32 uM after 15 mins by spectrofluorophotometric method; summary of the method: as §4

Compound	MIC95 [1]	MIC95 [2]	MIC95 [3]	MIC95 [4]	MIC95 [5]	MIC95 [6]	MIC95 [7]	MIC95 [8]	MBC [9]	MBC [10]	MBC [11]	MBC [12]	MBC [13]	MBC [14]	MBC [15]	MBC [16]	MIC [17]	MIC [18]	MIC [19]	MIC [20]	also measured
CC[C@H](C)CCCCC(=O)N[C@@H](CCN)C(=O)N[C@H](C(=O)N[C@@H](CCN)C(=O)N[C@H]1CCNC(=O)[C@H]([C@@H](C)O)NC(=O)[C@H](CCN)NC(=O)[C@H](CCN)NC(=O)[C@H](CC(C)C)NC(=O)[C@@H](Cc2ccccc2)NC(=O)[C@H](CCN)NC1=O)[C@@H](C)O (X1-[Dab]T[Dab][Dab][Dab][dF]L[Dab][Dab]T; lactam 4-C)	2 µM (≈ 2.41 µg/mL)	1 µM (≈ 1.2 µg/mL)	2 µM (≈ 2.41 µg/mL)	1 µM (≈ 1.2 µg/mL)	64 µM (≈ 77 µg/mL)	64 µM (≈ 77 µg/mL)	32 µM (≈ 38.5 µg/mL)	32 µM (≈ 38.5 µg/mL)	4 µM (≈ 4.81 µg/mL)	2 µM (≈ 2.41 µg/mL)	2 µM (≈ 2.41 µg/mL)	2 µM (≈ 2.41 µg/mL)	64 µM (≈ 77 µg/mL)	64 µM (≈ 77 µg/mL)	32 µM (≈ 38.5 µg/mL)	64 µM (≈ 77 µg/mL)	8 µM	2 µM	2 µM	4 µM	MIC [21]: 2 µM; MIC [22]: 2 µM; MIC [23]: 2 µM; MIC [24]: 2 µM; MIC [25]: 2 µM; MIC [26]: 4 µM
O=C(O)c1cn(C2CC2)c2cc(N3CCNCC3)c(F)cc2c1=O [CIPROFLOXACIN]	2 µM (≈ 0.663 µg/mL)	2 µM (≈ 0.663 µg/mL)	8 µM (≈ 2.65 µg/mL)	2 µM (≈ 0.663 µg/mL)	4 µM (≈ 1.33 µg/mL)	1 µM (≈ 0.331 µg/mL)	2 µM (≈ 0.663 µg/mL)	8 µM (≈ 2.65 µg/mL)	4 µM (≈ 1.33 µg/mL)	4 µM (≈ 1.33 µg/mL)	16 µM (≈ 5.3 µg/mL)	4 µM (≈ 1.33 µg/mL)	4 µM (≈ 1.33 µg/mL)	1 µM (≈ 0.331 µg/mL)	4 µM (≈ 1.33 µg/mL)	8 µM (≈ 2.65 µg/mL)	2 µM	2 µM	2 µM	8 µM	MIC [21]: 8 µM; MIC [22]: 2 µM; MIC [23]: 4 µM; MIC [24]: 2 µM; MIC [25]: 2 µM; MIC [26]: 4 µM; Activity [27]: Not Active; Activity [28]: inactive
